Where two headings read alike, the source gives them in different places.
Experiments:
apoCaM = assay: ITC binding to apo CaM; settings: for Association constant Ka: apoCaM, buffer A (20 mM Imidazole pH 8.0, 100 mM NaCl, 2 mM EGTA), 24°C, single-site fitting model
How it was run: (§1)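 CaM (His6-tagged, E. coli-expressed; mutants made by inverse PCR) is injected into full-length wild-type or point-mutant Nm/Ng, or into synthetic IQ peptides (Nm 34–57, Ng 27–50). Apo and mutant CaM are in buffer A; Ca2+/CaM is in buffer B. Samples are degassed. VP-ITC or iTC200, 24°C, 10 (or 2) μl injections at 5 (or 2) min intervals. Buffer-titration dilution heats are subtracted, and a single-site fit gives Ka.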

Ca^2+/CaM = assay: ITC binding to Ca^2+/CaM; settings: buffer B (20 mM HEPES pH 8.0, 100 mM NaCl, 10 mM CaCl2), 24°C, single-site fitting model
How it was run: as §1

CaMWT = assay: ITC binding to wild-type CaM; settings: point mutants of Nm/Ng
How it was run: as §1

CaME85A/F142A = assay: ITC binding to CaM double mutant E85A/F142A; settings: buffer A (20 mM Imidazole pH 8.0, 100 mM NaCl, 2 mM EGTA), 24°C
How it was run: as §1

CaM = settings: in vivo CaM binding, cited from earlier work
[1] = test system: synaptic transmission, CA1 hippocampal synapses; settings: cited from earlier work
[2] = Ser36-phosphorylated; cited from earlier work

Row | Association constant Ka (apoCaM) | Association constant Ka (Ca^2+/CaM) | Substance | Ng-CaM binding (CaM) | other results
1 | 2.3 10^6 M^−1 | 0.3 10^6 M^−1 | NgIQ: synthetic wild-type IQ motif peptide of Ng, aa27–50 (NAAAAKIQASFRGHMARKKIKSGE) | – | –
2 | 25 10^6 M^−1 | 1.6 10^6 M^−1 | NmIQ: synthetic wild-type IQ motif peptide of Nm, aa34–57 | – | –
3 | 7.9 10^6 M^−1 | 0.52 10^6 M^−1 | neuromodulin [NmWT] | – | Association constant Ka (CaME85A/F142A): 0.46 10^6 M^−1
4 | 23 10^6 M^−1 | 0.96 10^6 M^−1 | neurogranin [NgWT] | – | affinity to apo CaM relative to Ca^2+/CaM (apoCaM; in words): higher affinity than that to Ca^2+/CaM; synaptic transmission / strength ([1]; overexpression, listed as wild-type Ng): potentiates synaptic transmission; synaptic strength ([1]; through interaction with CaM): enhances synaptic strength

Continued, substance first:

Row | Substance | Association constant Ka (apoCaM) | Association constant Ka (Ca^2+/CaM) | Ng-CaM binding (CaM) | other results
5 | NgR38A: full-length Ng point mutant Arg38Ala; GFP-tagged in the electrophysiology experiments | – | – | – | binding to apo CaM (in words) (apoCaM; mutant Ng): does not bind to the apo CaM; binding to CaM (in words) (CaMWT): completely abolish
6 | Arg38Gln (R38Q): Ng point mutant Arg38Gln (literature) | – | – | reduce Ng-CaM binding | Ng-CaM binding (CaM; listed as Arg38Gln): reduce the binding strength
7 | Ser36Asp (S36D): Ng point mutant Ser36Asp (literature) | – | – | reduce Ng-CaM binding | –
8 | Ile33Gln (I33Q): Ng point mutant Ile33Gln (literature) | – | – | completely inhibits the binding | –
9 | Ser36-phosphorylated Ng: Ng phosphorylated at Ser36 by PKC [reference compound] | – | – | – | synaptic strength ([1]; Ser36-phosphorylated): unable to enhance synaptic strength; binding to CaM and phosphatidic acid [2]: unable to bind CaM and phosphatidic acid

From paper PMC3589724 (Scientific Reports, 2013)
